Assay results published in ChEMBL document CHEMBL1909581, “Growth inhibition of human lung cancer cells via down-regulation of epidermal growth factor receptor signaling by yuanhuadine, a daphnane diterpene from Daphne genkwa” (J Nat Prod, 2011).
Activity calls are given as the source filed them. No cut-off for these calls is given here.

Columns and labels:
[1] = biological target: Serine/threonine-protein kinase mTOR (Homo sapiens) (UniProt P42345); experiment: Inhibition of MTOR-mediated 4EBP1 phosphorylation in human A549 cells at 20 nM after 24 to 48 hrs by Western blot analysis; assay type: cell-based
Method in brief: (§1)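 A549 cells (RPMI 1640, 10% FBS, 37 °C, 5% CO2) exposed to the compound at various concentrations for 24 or 48 h. Lysates run on 6–15% SDS-PAGE, transferred to PVDF, probed with primary antibodies overnight at 4 °C, and detected by ECL. Blots shown are representative of three independent experiments.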

[2] = biological target: Serine/threonine-protein kinase mTOR (Homo sapiens) (UniProt P42345); experiment: Inhibition of MTOR-mediated p70S6K activation in human A549 cells at 20 nM after 24 to 48 hrs by Western blot analysis; assay type: cell-based; method in brief: as §1
NCI-H1993 [3] = experiment: Antiproliferative activity against human NCI-H1993 cells after 3 days by SRB assay; assay type: functional, cell-based; details: NCI-H1993, 72 h
NCI-H1993 [4] = experiment: Antiproliferative activity against gefitinib resistant human NCI-H1993 cells after 3 days by SRB assay; assay type: functional, cell-based; details: NCI-H1993, 72 h
A549 [5] = experiment: Cell cycle arrest in human A549 cells assessed as accumulation at S phase at 100 nM after 24 hrs by propidium iodide staining-based flow cytometric analysis (reference value: 31.6 %); assay type: functional
A549 [6] = experiment: Cell cycle arrest in human A549 cells assessed as accumulation at S phase at 100 nM after 48 hrs by propidium iodide staining-based flow cytometric analysis (reference value: 31.6 %); assay type: functional
A549 [7] = experiment: Antiproliferative activity against human A549 cells assessed as growth inhibition incubated for 24 hrs measured 48 hrs after compound washout by SRB assay; assay type: functional, cell-based
[8] = biological target: Epidermal growth factor receptor (Homo sapiens) (UniProt P00533); experiment: Inhibition of EGFR-mediated Akt phosphorylation in EGF-stimulated human A549 cells pretreated at 20 nM by Western blot analysis; assay type: cell-based
Method in brief: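 A549 cells serum-starved 24 h, pretreated with 20 nM compound for 2 h, then stimulated with EGF (10 ng/mL) for 10 min. Levels of EGFR, Akt and ERK read by Western blot.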

[9] = biological target: Hepatocyte growth factor receptor (Homo sapiens) (UniProt P08581); experiment: Inhibition of c-Met phosphorylation at Tyr1230/1234/1235 in HGF-stimulated human A549 cells pretreated at 5 to 100 nM for 2 hrs by Western blot analysis; assay type: cell-based
Method in brief: (§2)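 A549 cells pretreated for 2 h with the compound at 5, 20 or 100 nM, then stimulated with HGF (50 ng/mL) for 10 min. c-Met and its downstream signalling proteins read by Western blot (SDS-PAGE, PVDF transfer, ECL detection).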

A549 [10] = experiment: Antitumor activity against human A549 cells xenografted in BALB/c mouse assessed as inhibition of tumor growth at 0.5 mg/kg, po once daily for 14 days measured for 27 days relative to control; assay type: functional; details: read-out: GI
Method in brief: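 Female nu/nu nude mice given 3 × 10^6 A549 cells sc into the right flank, in 200 μL medium. At ~100 mm3, randomized into groups of five. Dosed orally once daily for 14 days in 100 μL ethanol–Tween 80–water (1:1:98), vehicle as control. Tumor volume measured by caliper every 2–3 days; body weight monitored.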

A549 [11] = experiment: Downregulation of CDK2 expression in human A549 cells at G1 phase at 5 to 100 nM after 24 to 48 hrs by Western blot analysis; assay type: functional, cell-based
Method in brief: (§3)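 A549 cells treated with a range of concentrations for 24 or 48 h. Lysates run on 6–15% SDS-PAGE and blotted to PVDF, blocked in 5% milk/PBST. Primary antibodies overnight at 4 °C, secondary 2 h at room temperature, ECL detection. Representative of three independent experiments.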

A549 [12] = experiment: Downregulation of cyclin B1 expression in human A549 cells at G2/M phase at 5 to 100 nM after 24 to 48 hrs by Western blot analysis; assay type: functional, cell-based; method in brief: as §3
A549 [13] = experiment: Downregulation of CDC2 expression in human A549 cells at G2/M phase at 5 to 100 nM after 24 to 48 hrs by Western blot analysis; assay type: functional, cell-based; method in brief: as §3
[14] = biological target: Hepatocyte growth factor receptor (Homo sapiens) (UniProt P08581); experiment: Inhibition of c-Met-mediated p70S6K phosphorylation in HGF-stimulated human A549 cells pretreated at 5 to 100 nM by Western blot analysis; assay type: cell-based; method in brief: as §2
T47D = experiment: Antiproliferative activity against human T47D cells after 3 days by SRB assay; assay type: functional, cell-based; details: 72 h
Method in brief: (§4)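 Cells seeded at 5 × 10^4 cells/mL and exposed to a range of concentrations for 3 days. Fixed with 10% TCA, then SRB stain read. Growth expressed as % of solvent-treated control. IC50 obtained by nonlinear regression of percent survival versus concentration.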

A549 [15] = experiment: Cell cycle arrest in human A549 cells assessed as accumulation at Sub-G1 phase at 100 nM after 48 hrs by propidium iodide staining-based flow cytometric analysis (reference value: 0.2 %); assay type: functional
A549 [16] = experiment: Antiproliferative activity against human A549 cells assessed as reduction in colonies after treatment for 24 hrs measured after 14 days using Giemsa staining; assay type: functional, cell-based
Method in brief: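 A549 plated at 100 cells per 35 mm dish. After 24 h, medium with compound added for 24 h, then PBS wash and 14 days' growth in drug-free medium. Colonies methanol-fixed, Giemsa-stained, counted, and expressed as % of DMSO-treated control.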

A549 [17] = experiment: Cell cycle arrest in human A549 cells assessed as accumulation at S phase at 20 nM after 48 hrs by propidium iodide staining-based flow cytometric analysis (reference value: 31.6 %); assay type: functional
[18] = biological target: Hepatocyte growth factor receptor (Homo sapiens) (UniProt P08581); experiment: Inhibition of c-Met-mediated FAK phosphorylation in HGF-stimulated human A549 cells pretreated at 5 to 100 nM by Western blot analysis; assay type: cell-based; method in brief: as §2
A549 [19] = experiment: Cell cycle arrest in human A549 cells assessed as accumulation at G0/G1 phase at 100 nM after 24 hrs by propidium iodide staining-based flow cytometric analysis (reference value: 49.6 %); assay type: functional
A549 [20] = experiment: Cell cycle arrest in human A549 cells assessed as accumulation at G0/G1 phase at 20 nM after 24 hrs by propidium iodide staining-based flow cytometric analysis (reference value: 49.6 %); assay type: functional
A549 [21] = experiment: Downregulation of cyclin E expression in human A549 cells at G1 phase at 5 to 100 nM after 24 to 48 hrs by Western blot analysis; assay type: functional, cell-based; method in brief: as §3
[22] = biological target: Hepatocyte growth factor receptor (Homo sapiens) (UniProt P08581); experiment: Inhibition of c-Met-mediated MTOR phosphorylation in HGF-stimulated human A549 cells pretreated at 5 to 100 nM by Western blot analysis; assay type: cell-based; method in brief: as §2
A549 [23] = experiment: Cell cycle arrest in human A549 cells assessed as accumulation at S phase at 5 nM after 24 hrs by propidium iodide staining-based flow cytometric analysis (reference value: 31.6 %); assay type: functional
[24] = biological target: 3-phosphoinositide-dependent protein kinase 1 (Homo sapiens) (UniProt O15530); experiment: Inhibition of PDK1 phosphorylation in human A549 cells after 24 hrs by Western blot analysis; assay type: cell-based; method in brief: as §1
A549 [25] = experiment: Downregulation of phosphorylated Rb expression in human A549 cells at G1 phase at 5 to 100 nM after 24 to 48 hrs by Western blot analysis; assay type: functional, cell-based; method in brief: as §3
SK-HEP1 = experiment: Antiproliferative activity against human SKHEP1 cells after 3 days by SRB assay; assay type: functional, cell-based; details: SK-HEP1, 72 h; method in brief: as §4
A549 [26] = experiment: Cell cycle arrest in human A549 cells assessed as accumulation at G2/M phase at 5 nM after 48 hrs by propidium iodide staining-based flow cytometric analysis (reference value: 18.9 %); assay type: functional

Chain of Hepatocyte growth factor receptor (Homo sapiens) (P08581 whole entry): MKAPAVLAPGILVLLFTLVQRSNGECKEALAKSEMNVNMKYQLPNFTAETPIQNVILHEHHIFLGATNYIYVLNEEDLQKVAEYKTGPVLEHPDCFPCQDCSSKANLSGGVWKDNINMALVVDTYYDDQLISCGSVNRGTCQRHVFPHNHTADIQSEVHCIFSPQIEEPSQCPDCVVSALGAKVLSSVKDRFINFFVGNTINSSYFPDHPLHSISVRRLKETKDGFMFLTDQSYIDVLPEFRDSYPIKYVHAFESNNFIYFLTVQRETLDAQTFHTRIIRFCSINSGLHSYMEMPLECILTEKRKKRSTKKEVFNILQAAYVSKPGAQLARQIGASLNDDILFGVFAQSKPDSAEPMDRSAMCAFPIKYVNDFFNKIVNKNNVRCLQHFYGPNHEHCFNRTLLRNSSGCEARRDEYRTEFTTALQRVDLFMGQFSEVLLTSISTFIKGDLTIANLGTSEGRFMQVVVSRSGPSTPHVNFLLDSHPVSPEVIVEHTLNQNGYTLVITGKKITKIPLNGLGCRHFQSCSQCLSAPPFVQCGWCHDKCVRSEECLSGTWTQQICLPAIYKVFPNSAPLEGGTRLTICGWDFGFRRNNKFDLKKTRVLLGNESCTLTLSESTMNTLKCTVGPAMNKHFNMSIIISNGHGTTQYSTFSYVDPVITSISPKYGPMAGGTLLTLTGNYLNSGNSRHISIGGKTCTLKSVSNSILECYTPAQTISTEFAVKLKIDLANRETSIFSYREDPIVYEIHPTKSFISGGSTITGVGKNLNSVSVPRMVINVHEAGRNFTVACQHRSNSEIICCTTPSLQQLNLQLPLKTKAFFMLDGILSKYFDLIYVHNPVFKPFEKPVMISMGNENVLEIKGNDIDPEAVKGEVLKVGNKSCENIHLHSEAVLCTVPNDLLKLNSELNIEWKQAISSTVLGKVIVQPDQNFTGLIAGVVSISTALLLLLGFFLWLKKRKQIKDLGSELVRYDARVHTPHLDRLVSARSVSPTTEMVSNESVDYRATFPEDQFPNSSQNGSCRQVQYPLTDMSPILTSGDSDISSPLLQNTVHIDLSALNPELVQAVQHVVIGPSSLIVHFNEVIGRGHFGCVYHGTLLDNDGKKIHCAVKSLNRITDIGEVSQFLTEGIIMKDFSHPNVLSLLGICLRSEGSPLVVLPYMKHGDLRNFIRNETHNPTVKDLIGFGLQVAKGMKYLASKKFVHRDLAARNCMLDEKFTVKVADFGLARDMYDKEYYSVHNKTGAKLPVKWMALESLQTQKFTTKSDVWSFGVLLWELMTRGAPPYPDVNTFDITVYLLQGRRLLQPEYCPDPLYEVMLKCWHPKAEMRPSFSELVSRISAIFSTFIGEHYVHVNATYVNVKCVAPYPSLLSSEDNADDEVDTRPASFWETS
Chain of Epidermal growth factor receptor (Homo sapiens) (P00533 whole entry): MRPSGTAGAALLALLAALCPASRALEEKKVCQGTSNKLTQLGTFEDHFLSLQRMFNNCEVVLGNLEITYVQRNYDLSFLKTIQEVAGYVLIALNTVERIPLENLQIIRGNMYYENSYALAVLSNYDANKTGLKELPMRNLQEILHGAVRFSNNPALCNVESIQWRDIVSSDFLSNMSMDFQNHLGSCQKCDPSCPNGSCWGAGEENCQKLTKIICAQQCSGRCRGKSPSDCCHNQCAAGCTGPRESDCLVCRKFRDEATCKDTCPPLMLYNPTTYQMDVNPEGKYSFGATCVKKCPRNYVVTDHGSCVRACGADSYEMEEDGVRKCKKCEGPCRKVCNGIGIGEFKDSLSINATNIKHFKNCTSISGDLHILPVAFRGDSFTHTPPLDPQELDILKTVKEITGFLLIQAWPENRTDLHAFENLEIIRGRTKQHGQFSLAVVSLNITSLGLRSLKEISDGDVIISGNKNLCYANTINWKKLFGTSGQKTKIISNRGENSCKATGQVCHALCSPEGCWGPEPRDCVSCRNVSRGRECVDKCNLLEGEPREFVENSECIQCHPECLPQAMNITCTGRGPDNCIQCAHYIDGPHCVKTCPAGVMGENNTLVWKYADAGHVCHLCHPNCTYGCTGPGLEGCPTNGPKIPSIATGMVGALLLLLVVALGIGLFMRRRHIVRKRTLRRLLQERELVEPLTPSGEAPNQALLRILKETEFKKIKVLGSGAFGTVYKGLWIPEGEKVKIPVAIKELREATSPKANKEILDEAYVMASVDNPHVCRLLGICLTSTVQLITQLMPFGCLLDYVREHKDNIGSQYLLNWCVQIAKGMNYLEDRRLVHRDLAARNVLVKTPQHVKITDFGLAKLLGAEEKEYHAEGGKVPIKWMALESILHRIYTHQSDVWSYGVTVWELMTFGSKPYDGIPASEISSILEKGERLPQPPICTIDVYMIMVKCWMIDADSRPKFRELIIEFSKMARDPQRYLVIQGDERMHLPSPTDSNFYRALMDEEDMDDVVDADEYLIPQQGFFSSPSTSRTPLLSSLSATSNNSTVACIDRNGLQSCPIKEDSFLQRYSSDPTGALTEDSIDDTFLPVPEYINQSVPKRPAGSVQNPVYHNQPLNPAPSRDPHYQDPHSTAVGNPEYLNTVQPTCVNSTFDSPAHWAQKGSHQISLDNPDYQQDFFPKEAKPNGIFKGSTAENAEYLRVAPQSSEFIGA
Chain of 3-phosphoinositide-dependent protein kinase 1 (Homo sapiens) (O15530 whole entry): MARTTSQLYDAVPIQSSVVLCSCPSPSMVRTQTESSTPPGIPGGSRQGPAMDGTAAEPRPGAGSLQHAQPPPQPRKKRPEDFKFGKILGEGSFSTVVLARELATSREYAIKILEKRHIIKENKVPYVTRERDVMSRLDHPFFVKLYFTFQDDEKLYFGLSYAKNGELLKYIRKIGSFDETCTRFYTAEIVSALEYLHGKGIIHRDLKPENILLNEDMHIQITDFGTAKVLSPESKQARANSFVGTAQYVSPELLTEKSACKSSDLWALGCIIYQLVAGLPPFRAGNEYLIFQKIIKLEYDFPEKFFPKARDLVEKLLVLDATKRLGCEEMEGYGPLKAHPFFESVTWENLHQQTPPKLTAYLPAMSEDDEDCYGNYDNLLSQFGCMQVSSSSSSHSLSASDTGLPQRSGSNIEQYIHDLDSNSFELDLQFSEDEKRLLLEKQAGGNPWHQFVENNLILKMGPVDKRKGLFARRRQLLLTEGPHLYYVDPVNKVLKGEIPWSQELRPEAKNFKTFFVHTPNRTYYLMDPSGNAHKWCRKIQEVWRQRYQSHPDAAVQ

Structure (SMILES): C=C(C)[C@@]12O[C@@]3(/C=C/C=C/CCCCC)O[C@@H]1[C@@H]1[C@@H]4O[C@]4(CO)[C@@H](O)[C@]4(O)C(=O)C(C)=C[C@H]4[C@@]1(O3)[C@H](C)[C@H]2OC(C)=O [YUANHUADINE]
- inhibition [1]: Active
- inhibition [2]: Active
- IC50 (NCI-H1993 [3]): 0.0047 µM
- IC50 (NCI-H1993 [4]): 0.0041 µM
- Activity (A549 [5]): 6.7%
- Activity (A549 [6]): 12.6%
- growth inhibition (GI) (A549 [7]): inactive
- inhibition [8]: Active
- inhibition [9]: Active
- inhibition in vivo at 0.5 mg/kg (A549 [10]): 50%
- Activity (A549 [11]): Active
- Activity (A549 [12]): Active
- Activity (A549 [13]): Active
- inhibition [14]: Active
- IC50 (T47D): 12.7 µM
- Activity (A549 [15]): 0.3%
- Activity (A549 [16]): Active
- Activity (A549 [17]): 15.6%
- inhibition [18]: Active
- Activity (A549 [19]): 65.3%
- Activity (A549 [20]): 68.2%
- Activity (A549 [21]): Active
- inhibition [22]: Active
- Activity (A549 [23]): 5.5%
- inhibition [24]: Dose-dependent effect
- Activity (A549 [25]): Active
- IC50 (SK-HEP1): 12.9 µM
- Activity (A549 [26]): 25.1%
